Assay results published in ChEMBL document CHEMBL3758150, “Discovery and SAR of N-(1-((substituted piperidin-4-yl)methyl)-3-methoxypiperidin-4-yl)-2-methoxybenzamide derivatives: 5-Hydroxytryptamine receptor 4 agonist as a potent prokinetic agent” (Eur J Med Chem, 2016).

Columns and labels:
[1] = Solubility of the compound in distilled water; type: physicochemical
[2] = target: Adrenergic receptor alpha-2 (Homo sapiens) (UniProt P08913+P18825+P18089); conditions: 1 to 2 uM
[3] = target: Muscarinic acetylcholine receptor M2 (Homo sapiens) (UniProt P08172); conditions: 1 to 2 uM
[4] = target: Substance-K receptor (Homo sapiens) (UniProt P21452); conditions: 1 to 2 uM
[5] = target: Substance-P receptor (Homo sapiens) (UniProt P25103); conditions: 1 to 2 uM
[6] = target: Somatostatin receptor type 2 (Homo sapiens) (UniProt P30874); conditions: 1 to 2 uM
Chain of Somatostatin receptor type 2 (Homo sapiens) (P30874 whole entry): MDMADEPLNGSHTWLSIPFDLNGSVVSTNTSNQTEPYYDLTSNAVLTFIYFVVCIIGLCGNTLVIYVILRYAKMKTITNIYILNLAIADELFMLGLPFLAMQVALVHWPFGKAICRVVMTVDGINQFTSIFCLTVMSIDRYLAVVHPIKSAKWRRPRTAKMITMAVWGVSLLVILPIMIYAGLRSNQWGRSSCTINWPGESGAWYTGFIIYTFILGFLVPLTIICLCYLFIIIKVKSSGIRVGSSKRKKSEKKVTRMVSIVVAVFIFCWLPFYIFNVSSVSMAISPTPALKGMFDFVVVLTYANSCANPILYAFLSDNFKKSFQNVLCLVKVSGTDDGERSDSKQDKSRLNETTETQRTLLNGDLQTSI

[7] = target: 5-hydroxytryptamine receptor 1B (Homo sapiens) (UniProt P28222); conditions: 1 to 2 uM
[8] = target: Motilin receptor (Homo sapiens) (UniProt O43193); conditions: 1 to 2 uM
[9] = target: Beta-1 adrenergic receptor (Homo sapiens) (UniProt P08588); conditions: 1 to 2 uM
[10] = target: Adrenergic receptor alpha-1 (Homo sapiens) (UniProt P35348+P25100+P35368); conditions: 1 to 2 uM
[11] = target: 5-hydroxytryptamine receptor 2A (Homo sapiens) (UniProt P28223); conditions: 1 to 2 uM
Chain of 5-hydroxytryptamine receptor 2A (Homo sapiens) (P28223 whole entry): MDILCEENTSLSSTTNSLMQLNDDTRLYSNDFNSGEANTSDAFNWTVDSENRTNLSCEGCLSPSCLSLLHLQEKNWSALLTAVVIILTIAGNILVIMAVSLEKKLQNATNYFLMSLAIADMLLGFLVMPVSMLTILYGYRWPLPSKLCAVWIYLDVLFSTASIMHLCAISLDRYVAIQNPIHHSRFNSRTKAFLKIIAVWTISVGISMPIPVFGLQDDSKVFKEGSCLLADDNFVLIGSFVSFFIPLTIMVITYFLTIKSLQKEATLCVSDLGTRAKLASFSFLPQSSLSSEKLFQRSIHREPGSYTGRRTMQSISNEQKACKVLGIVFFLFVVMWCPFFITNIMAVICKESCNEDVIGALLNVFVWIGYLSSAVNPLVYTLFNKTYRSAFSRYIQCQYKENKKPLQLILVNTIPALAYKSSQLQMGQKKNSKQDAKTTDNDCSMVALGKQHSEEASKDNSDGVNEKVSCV

[12] = target: Kappa-type opioid receptor (Homo sapiens) (UniProt P41145); conditions: 1 to 2 uM
[13] = target: D(2) dopamine receptor (Homo sapiens) (UniProt P14416); conditions: 1 to 2 uM
Chain of D(2) dopamine receptor (Homo sapiens) (P14416 whole entry): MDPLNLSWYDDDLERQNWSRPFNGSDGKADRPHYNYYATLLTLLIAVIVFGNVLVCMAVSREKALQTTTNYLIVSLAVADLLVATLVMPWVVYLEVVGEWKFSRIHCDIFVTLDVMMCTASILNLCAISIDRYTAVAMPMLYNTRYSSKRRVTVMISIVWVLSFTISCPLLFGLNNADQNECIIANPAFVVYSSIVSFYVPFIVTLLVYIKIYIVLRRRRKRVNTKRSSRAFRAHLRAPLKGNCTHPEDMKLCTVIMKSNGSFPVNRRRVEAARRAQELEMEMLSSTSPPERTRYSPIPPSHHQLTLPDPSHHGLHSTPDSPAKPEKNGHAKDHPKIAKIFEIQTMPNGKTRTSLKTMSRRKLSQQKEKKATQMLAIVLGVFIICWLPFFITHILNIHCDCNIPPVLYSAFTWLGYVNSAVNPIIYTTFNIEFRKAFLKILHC

[14] = target: Mu-type opioid receptor (Homo sapiens) (UniProt P35372); conditions: 1 to 2 uM
[15] = target: 5-hydroxytryptamine receptor 1A (Homo sapiens) (UniProt P08908); conditions: 1 to 2 uM
Chain of 5-hydroxytryptamine receptor 1A (Homo sapiens) (P08908 whole entry): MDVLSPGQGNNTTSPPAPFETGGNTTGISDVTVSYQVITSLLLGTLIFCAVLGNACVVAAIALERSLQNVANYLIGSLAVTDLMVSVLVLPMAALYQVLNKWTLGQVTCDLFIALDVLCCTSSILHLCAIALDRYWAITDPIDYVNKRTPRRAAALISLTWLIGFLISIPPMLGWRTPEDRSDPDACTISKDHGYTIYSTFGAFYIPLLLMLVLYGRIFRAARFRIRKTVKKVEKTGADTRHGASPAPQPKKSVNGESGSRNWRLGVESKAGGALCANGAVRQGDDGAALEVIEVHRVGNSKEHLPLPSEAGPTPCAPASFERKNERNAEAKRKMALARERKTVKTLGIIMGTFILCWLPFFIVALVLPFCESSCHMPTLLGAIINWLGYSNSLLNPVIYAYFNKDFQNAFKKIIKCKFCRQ

[16] = target: 5-hydroxytryptamine receptor 2B (Homo sapiens) (UniProt P41595); conditions: 1 to 2 uM
Chain of 5-hydroxytryptamine receptor 2B (Homo sapiens) (P41595 whole entry): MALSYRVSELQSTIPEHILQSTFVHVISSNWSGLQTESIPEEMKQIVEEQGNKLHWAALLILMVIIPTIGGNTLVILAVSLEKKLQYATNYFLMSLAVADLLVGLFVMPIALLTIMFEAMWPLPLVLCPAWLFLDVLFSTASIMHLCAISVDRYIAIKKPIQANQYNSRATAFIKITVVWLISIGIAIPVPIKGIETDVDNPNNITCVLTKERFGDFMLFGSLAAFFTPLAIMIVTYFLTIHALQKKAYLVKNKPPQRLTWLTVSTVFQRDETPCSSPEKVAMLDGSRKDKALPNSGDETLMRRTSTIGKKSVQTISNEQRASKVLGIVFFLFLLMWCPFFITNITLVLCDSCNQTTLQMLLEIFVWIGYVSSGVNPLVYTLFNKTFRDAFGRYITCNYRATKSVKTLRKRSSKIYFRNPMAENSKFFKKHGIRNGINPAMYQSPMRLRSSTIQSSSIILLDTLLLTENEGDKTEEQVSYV

[17] = target: D(3) dopamine receptor (Homo sapiens) (UniProt P35462); conditions: 1 to 2 uM
[18] = target: 5-hydroxytryptamine receptor 3A (Homo sapiens) (UniProt P46098); conditions: 1 to 2 uM
[19] = target: Cholecystokinin receptor type A (Homo sapiens) (UniProt P32238); conditions: 1 to 2 uM
[20] = target: T1, 5-hydroxytryptamine receptor 4 (Homo sapiens, UniProt Q13639); conditions: 1 to 2 uM
T1 sequence (Q13639 whole entry): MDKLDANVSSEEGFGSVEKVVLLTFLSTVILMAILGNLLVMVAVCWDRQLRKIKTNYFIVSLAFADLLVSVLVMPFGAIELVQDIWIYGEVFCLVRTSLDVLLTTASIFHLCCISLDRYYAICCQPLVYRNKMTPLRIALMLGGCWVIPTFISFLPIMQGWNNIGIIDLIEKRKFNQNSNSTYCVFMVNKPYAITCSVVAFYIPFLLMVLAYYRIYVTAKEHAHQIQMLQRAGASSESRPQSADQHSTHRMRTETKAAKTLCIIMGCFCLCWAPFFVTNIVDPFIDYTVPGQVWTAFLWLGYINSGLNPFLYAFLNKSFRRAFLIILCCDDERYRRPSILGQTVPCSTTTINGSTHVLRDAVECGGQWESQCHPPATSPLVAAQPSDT

[21] = target: Muscarinic acetylcholine receptor M3 (Homo sapiens) (UniProt P20309); conditions: 1 to 2 uM
Chain of Muscarinic acetylcholine receptor M3 (Homo sapiens) (P20309 whole entry, looked up): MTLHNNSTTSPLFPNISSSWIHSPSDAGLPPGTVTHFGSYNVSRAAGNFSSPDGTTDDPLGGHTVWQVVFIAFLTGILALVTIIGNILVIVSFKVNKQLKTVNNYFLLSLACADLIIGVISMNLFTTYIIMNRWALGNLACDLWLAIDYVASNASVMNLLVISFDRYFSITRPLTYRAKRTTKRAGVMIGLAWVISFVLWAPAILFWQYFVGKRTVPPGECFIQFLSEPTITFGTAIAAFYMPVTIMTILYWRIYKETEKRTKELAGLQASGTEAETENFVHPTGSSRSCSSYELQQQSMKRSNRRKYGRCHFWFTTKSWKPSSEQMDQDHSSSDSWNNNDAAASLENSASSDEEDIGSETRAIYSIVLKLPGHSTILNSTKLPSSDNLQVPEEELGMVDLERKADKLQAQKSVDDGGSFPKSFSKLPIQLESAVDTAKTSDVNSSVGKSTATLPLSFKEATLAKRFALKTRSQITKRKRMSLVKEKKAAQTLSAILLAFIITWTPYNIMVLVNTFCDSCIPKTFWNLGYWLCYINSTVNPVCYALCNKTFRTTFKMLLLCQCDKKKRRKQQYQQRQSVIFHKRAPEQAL

[22] = target: D(2) dopamine receptor (Homo sapiens) (UniProt P14416); conditions: 1 to 2 uM; remark: listed apart in the source
[23] = target: T1, 5-hydroxytryptamine receptor 4; experiment: Displacement of [3H]-GR113808 from human 5-HT4 receptor expressed in African green monkey COS7 cell membranes after 30 mins by liquid scintillation counting analysis; parameters: species or system COS-7
How it was run: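 Membranes from Cos-7 cells expressing human 5-HT4: cells washed in PBS, pelleted, then resuspended in ice-cold 50 mM HEPES pH 7.4 and spun at 40,000 g for 30 min at 4 °C. Nonspecific binding was set with 10 μM 5-HT. IC50 came from linear regression of the displacement curve.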

Rattus norvegicus [24] = experiment: Induction of gastric emptying rate in Sprague-Dawley rat at 5 mg/kg, iv administered prior to feeding measured after 30 mins; type: functional, Stomach
[25] = target: 5-hydroxytryptamine receptor 4 (Rattus norvegicus, UniProt Q62758); experiment: Agonist activity at 5-HT4 receptor in rat esophageal thoracic muscularis mucosae assessed as carbachol-induced contraction
Chain of 5-hydroxytryptamine receptor 4 (Rattus norvegicus, UniProt Q62758) (Q62758 whole entry): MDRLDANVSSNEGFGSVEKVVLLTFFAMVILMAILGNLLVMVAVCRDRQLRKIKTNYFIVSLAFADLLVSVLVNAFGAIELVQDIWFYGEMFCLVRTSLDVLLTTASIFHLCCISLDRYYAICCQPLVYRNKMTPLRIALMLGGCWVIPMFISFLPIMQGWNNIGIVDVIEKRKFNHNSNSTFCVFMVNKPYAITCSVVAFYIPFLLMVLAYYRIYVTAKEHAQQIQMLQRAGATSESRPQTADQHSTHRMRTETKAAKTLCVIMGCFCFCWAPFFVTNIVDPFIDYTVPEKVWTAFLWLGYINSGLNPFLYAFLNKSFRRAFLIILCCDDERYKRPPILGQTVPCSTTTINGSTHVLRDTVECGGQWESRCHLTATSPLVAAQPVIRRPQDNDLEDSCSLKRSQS
How it was run: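 The distal 1.2 cm of rat esophagus was equilibrated 60 min in Krebs–Henseleit, washed every 15 min, with isometric force recording. Tissue was precontracted with 3 μM carbachol, then given a cumulative relaxation curve to 5-HT. After a wash and 60 min recovery it was recontracted and a test-compound curve run. Potency is relative to 5-HT in the same preparation.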

[26] = Cmax in rat at 5 mg/kg, po; type: ADME, organism-based; parameters: dose 5 mg/kg, route oral; conditions: in vivo
[27] = Tmax in rat at 5 mg/kg, po; type: ADME, organism-based; conditions: in vivo
[28] = Half life in rat at 5 mg/kg, po; type: ADME, organism-based; conditions: in vivo
Rattus norvegicus [29] = experiment: Induction of gastric emptying rate in Sprague-Dawley rat at 5 mg/kg, iv administered prior to feeding along with cisplatin injection measured after 40 mins; type: functional, Stomach
How it was run: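 Male Sprague-Dawley rats (220–250 g) were fasted 18 h with water available. A 2 mL semisolid meal was given 30 min after drug, together with cisplatin 5 mg/kg i.v. Gastric emptying was determined 40 min later from stomach weights versus 0-time controls: [1 − test/control] × 100.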

Rattus norvegicus [30] = experiment: AUCinfinity in rat at 5 mg/kg, po; type: ADME, organism-based; parameters: dose 5 mg/kg, time infinity, route oral; conditions: in vivo
[31] = target: Voltage-gated inwardly rectifying potassium channel KCNH2 (Homo sapiens, UniProt Q12809); experiment: Inhibition of human ERG channel by fluorescence polarization assay
Chain of Voltage-gated inwardly rectifying potassium channel KCNH2 (Q12809 whole entry): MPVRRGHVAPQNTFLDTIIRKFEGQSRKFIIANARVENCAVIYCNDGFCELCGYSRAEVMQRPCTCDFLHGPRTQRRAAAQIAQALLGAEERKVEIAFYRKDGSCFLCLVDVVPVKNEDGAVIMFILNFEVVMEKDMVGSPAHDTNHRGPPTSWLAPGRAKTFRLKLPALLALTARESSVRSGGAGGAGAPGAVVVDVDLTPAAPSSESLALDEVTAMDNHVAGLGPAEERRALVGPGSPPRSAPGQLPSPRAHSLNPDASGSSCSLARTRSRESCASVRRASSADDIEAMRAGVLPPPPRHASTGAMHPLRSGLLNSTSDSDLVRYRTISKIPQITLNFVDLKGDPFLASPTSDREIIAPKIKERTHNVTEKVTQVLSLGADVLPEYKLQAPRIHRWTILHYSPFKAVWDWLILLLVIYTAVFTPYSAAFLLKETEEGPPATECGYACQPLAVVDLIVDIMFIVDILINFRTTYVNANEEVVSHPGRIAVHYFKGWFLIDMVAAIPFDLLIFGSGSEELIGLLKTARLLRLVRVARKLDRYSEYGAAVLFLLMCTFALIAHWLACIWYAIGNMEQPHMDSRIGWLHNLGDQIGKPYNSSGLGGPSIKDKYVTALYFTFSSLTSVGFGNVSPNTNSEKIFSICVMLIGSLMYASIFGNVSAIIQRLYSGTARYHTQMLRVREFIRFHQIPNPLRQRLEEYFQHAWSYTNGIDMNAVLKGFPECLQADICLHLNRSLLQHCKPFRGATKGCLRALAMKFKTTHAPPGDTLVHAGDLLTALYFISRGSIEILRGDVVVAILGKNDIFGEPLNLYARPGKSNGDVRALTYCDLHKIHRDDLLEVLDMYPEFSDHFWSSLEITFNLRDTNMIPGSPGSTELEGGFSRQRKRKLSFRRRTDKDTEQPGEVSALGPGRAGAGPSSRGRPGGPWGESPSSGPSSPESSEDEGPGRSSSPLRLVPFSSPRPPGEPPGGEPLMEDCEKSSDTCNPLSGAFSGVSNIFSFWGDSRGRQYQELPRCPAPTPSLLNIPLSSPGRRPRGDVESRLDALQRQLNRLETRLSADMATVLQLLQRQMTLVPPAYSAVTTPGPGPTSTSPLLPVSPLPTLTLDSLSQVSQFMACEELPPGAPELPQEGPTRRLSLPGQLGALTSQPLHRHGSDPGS

**Q.** With COc1cc(N)c(Cl)cc1C(=O)N[C@H]1CCN(CC2CCN(C(=O)C(C)C)CC2)C[C@H]1OC.O=C(O)C(O)C(O)C(=O)O as the compound, how does the solubility [1] read?
**A.** > 30 mg/mL

**Q.** With COc1cc(N)c(Cl)cc1C(=O)N[C@H]1CCN(CC2CCN(C(=O)C(C)C)CC2)C[C@H]1OC (racemic) as the compound, how does the inhibition [2] read?
**A.** 50%

**Q.** And the inhibition [3]?
**A.** 50%

**Q.** What about the inhibition [4] of the same compound?
**A.** 50%

**Q.** What about the inhibition [5] of the same compound?
**A.** 50%

**Q.** What about the inhibition [6] of the same compound?
**A.** 50%

**Q.** And the inhibition [7]?
**A.** 50%

**Q.** What about the inhibition [8] of the same compound?
**A.** 50%

**Q.** What about the inhibition [9] of the same compound?
**A.** 50%

**Q.** And the inhibition [10]?
**A.** 50%

**Q.** And the inhibition [11]?
**A.** 50%

**Q.** And the inhibition [12]?
**A.** 50%

**Q.** And the inhibition [13]?
**A.** 50%

**Q.** And the inhibition [14]?
**A.** 50%

**Q.** And the inhibition [15]?
**A.** 50%

**Q.** What about the inhibition [16] of the same compound?
**A.** 50%

**Q.** And the inhibition [17]?
**A.** 50%

**Q.** What about the inhibition [18] of the same compound?
**A.** 50%

**Q.** And the inhibition [19]?
**A.** 50%

**Q.** What about the inhibition [20] of the same compound?
**A.** 50%

**Q.** And the inhibition [21]?
**A.** 50%

**Q.** What about the inhibition [22] of the same compound?
**A.** 50%

**Q.** For COc1cc(N)c(Cl)cc1C(=O)N[C@H]1CCN(CC2CCN(C(=O)C(C)C)CC2)C[C@H]1OC.Cl, which solubility [1] is on record?
**A.** > 15 mg/mL

**Q.** Which IC50 [23] does the source give for COC(=O)N1CCC(CN2CC[C@H](NC(=O)c3cc(Cl)c(N)cc3OC)[C@H](OC)C2)CC1 (relative stereo) here?
**A.** 190 nM

**Q.** And the Activity (Rattus norvegicus [24])?
**A.** 56.2%

**Q.** Which results are given for COc1cc(N)c(Cl)cc1C(=O)N[C@H]1CCN(CC2CCN(C(=O)NC(C)C)CC2)C[C@H]1OC (relative stereo)?
**A.** IC50 [23]: 73 nM; Activity (Rattus norvegicus [24]): 59.9%

**Q.** For COc1cc(N)c(Cl)cc1C(=O)N[C@H]1CCN(CCCn2ccnc2)C[C@H]1OC (relative stereo), which IC50 [23] is on record?
**A.** 1160 nM

**Q.** What about the EC50 [25] of the same compound?
**A.** 251 nM

**Q.** Which results are given for COc1cc(N)c(Cl)cc1C(=O)N[C@H]1CCN(CCC(=O)N2CCCCC2)C[C@H]1OC (relative stereo)?
**A.** IC50 [23]: 560 nM; EC50 [25]: 1050 nM

**Q.** Which results are given for CCC(=O)N1CCC(CN2CC[C@H](NC(=O)c3cc(Cl)c(N)cc3OC)[C@H](OC)C2)CC1 (relative stereo)?
**A.** IC50 [23]: 329 nM; EC50 [25]: 380 nM; Activity (Rattus norvegicus [24]): 57.8%

**Q.** For COc1cc(N)c(Cl)cc1C(=O)N[C@H]1CCN(CC2CCN(C(=O)CC(C)C)CC2)C[C@H]1OC (relative stereo), which Activity (Rattus norvegicus [24]) is on record?
**A.** 54.3%

**Q.** Which Cmax [26] does the source give for COc1cc(N)c(Cl)cc1C(=O)N[C@H]1CCN(CCCOc2ccc(F)cc2)C[C@H]1OC (relative stereo) [REL-CISAPRIDE] here?
**A.** 104 ng/mL

**Q.** And the Tmax [27]?
**A.** 15 min

**Q.** What about the half-life [28] of the same compound?
**A.** 88.8 min

**Q.** And the Activity (Rattus norvegicus [29])?
**A.** 57.2%

**Q.** And the Activity (Rattus norvegicus [24])?
**A.** 57.1%

**Q.** What about the AUC (Rattus norvegicus [30]) of the same compound?
**A.** 142 ng·h/mL

**Q.** Which results are given for COc1cc(N)c(Cl)cc1C(=O)N[C@H]1CCN(CCCn2cncn2)C[C@H]1OC (relative stereo)?
**A.** IC50 [23]: 1270 nM; IC50 [31]: 7710 nM; EC50 [25]: 708 nM

**Q.** For Br.COc1cc(N)c(Cl)cc1C(=O)N[C@H]1CCN(CC2CCN(C(=O)C(C)C)CC2)C[C@H]1OC, which solubility [1] is on record?
**A.** < 5 mg/mL

**Q.** Which IC50 [23] does the source give for CCCOC(=O)N1CCC(CN2CC[C@H](NC(=O)c3cc(Cl)c(N)cc3OC)[C@H](OC)C2)CC1 (relative stereo) here?
**A.** 134 nM

**Q.** What about the Activity (Rattus norvegicus [24]) of the same compound?
**A.** 57.7%

**Q.** For COc1cc(N)c(Cl)cc1C(=O)N[C@H]1CCN(CC2CCN(C(=O)N(C)C)CC2)C[C@H]1OC (relative stereo), which IC50 [23] is on record?
**A.** 52 nM

**Q.** What about the Activity (Rattus norvegicus [24]) of the same compound?
**A.** 46%

**Q.** With COc1cc(N)c(Cl)cc1C(=O)N[C@H]1CCN(CC2CCN(C(=O)C(C)C)CC2)C[C@H]1OC.CS(=O)(=O)O as the compound, how does the solubility [1] read?
**A.** > 10 mg/mL

**Q.** Which IC50 [23] does the source give for COc1cc(N)c(Cl)cc1C(=O)N[C@H]1CCN(CC2CCN(C(=O)C(C)(C)C)CC2)C[C@H]1OC (relative stereo) here?
**A.** 118 nM

**Q.** And the Cmax [26]?
**A.** 345 ng/mL

**Q.** And the Tmax [27]?
**A.** 15 min

**Q.** What about the EC50 [25] of the same compound?
**A.** 100 nM

**Q.** And the half-life [28]?
**A.** 46.2 min

**Q.** What about the Activity (Rattus norvegicus [29]) of the same compound?
**A.** 56.6%

**Q.** And the Activity (Rattus norvegicus [24])?
**A.** 56.4%

**Q.** What about the AUC (Rattus norvegicus [30]) of the same compound?
**A.** 263 ng·h/mL

**Q.** With COc1cc(N)c(Cl)cc1C(=O)N[C@H]1CCN(CCC(=O)N2CCCC2)C[C@H]1OC (relative stereo) as the compound, how does the IC50 [23] read?
**A.** 920 nM
